ChEMBL document CHEMBL3616436, “Synthesis, cytotoxicity and antimicrobial activity of thiourea derivatives incorporating 3-(trifluoromethyl)phenyl moiety” (Eur J Med Chem, 2015)
pEC50: −log10 of the molar value. Converted amounts (≈) assume the structure as drawn.

Assays:
Staphylococcus aureus [1] = experiment: Antimicrobial activity against hospital methicillin-resistant Staphylococcus aureus 81/05 after 18 hrs by twofold serial microdilution method; type: functional; conditions: 81/05, 18 h
In short: (§1)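 Twofold serial microdilution in Mueller-Hinton broth. Compound stock was made in DMSO and diluted in sterile water. Tested range was 0.125–512 µg/mL. Final inoculum was 10^5 CFU/mL. Plates were incubated 18 h at 35 °C. MIC is the lowest concentration preventing visible growth.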

[2] = system: Staphylococcus epidermidis; experiment: Antimicrobial activity against hospital methicillin-resistant Staphylococcus epidermidis 151/04 after 18 hrs by twofold serial microdilution method; type: functional; conditions: 151/04, 18 h; in short: as §1
[3] = system: Human immunodeficiency virus 1; experiment: Antiviral activity against HIV1 3B infected in human MT4 cells assessed as protection against virus-induced cytopathogenicity by MTT assay; type: functional, organism-based; conditions: Human immunodeficiency virus 1, 3B
[4] = Cytotoxicity against African green monkey Vero 76 cells assessed as cell viability after 48 to 96 hrs by crystal violet staining; type: cell-based; conditions: chlorocebus sabaeus
Staphylococcus aureus [5] = experiment: Antimicrobial activity against hospital methicillin-resistant Staphylococcus aureus 79/05 after 18 hrs by twofold serial microdilution method; type: functional; conditions: 79/05, 18 h; in short: as §1
[6] = system: Staphylococcus epidermidis; experiment: Antimicrobial activity against hospital methicillin-resistant Staphylococcus epidermidis 23/04 after 18 hrs by twofold serial microdilution method; type: functional; conditions: 23/04, 18 h; in short: as §1
Enterococcus faecalis = experiment: Antimicrobial activity against Enterococcus faecalis ATCC 29212 at 400 ug after 18 hrs by disc-diffusion method; type: functional; conditions: ATCC 29212, 18 h, read-out: IZ
In short: (§2)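 Disc diffusion on Mueller-Hinton II agar per CLSI; 9 mm paper discs loaded with 400 µg compound from DMSO solution, dried, placed on agar; growth inhibition zone diameter read after 18 h at 35°C.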

Staphylococcus aureus [7] = experiment: Antimicrobial activity against Staphylococcus aureus ATCC 25923 after 18 hrs by twofold serial microdilution method; type: functional; conditions: ATCC 25923, 18 h
Yellow fever virus = experiment: Antiviral activity against Yellow fever virus 17D infected in BHK cells assessed as protection against virus-induced cytopathogenicity after 3 to 4 days by MTT assay; type: functional, cell-based
[8] = system: Mycobacterium tuberculosis; experiment: Antimycobacterial activity against drug-sensitive Mycobacterium tuberculosis Spec. 192; type: functional
In short: (§3)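 Classical test-tube successive-dilution method in Youmans' modification of Proskauer and Beck liquid medium with 10% bovine serum. Inoculum came from 14-day cultures. DMSO stock was 10 mg/mL, diluted geometrically in medium. Tubes were incubated at 37 °C. Concentrations tested were 3.1, 6.2, 12.5, 25, 50 and 100 µg/ml. MIC is the minimum concentration inhibiting growth relative to compound-free tubes.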

Staphylococcus aureus [9] = experiment: Ratio of ciprofloxacin MIC to compound MIC for hospital methicillin-resistant Staphylococcus aureus 53/05 after 18 hrs by twofold serial microdilution method; type: functional
In short: (§4)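 Ratio of MICs for ciprofloxacin and test agent, each from twofold serial broth microdilution in Mueller-Hinton broth following CLSI guidelines. DMSO stock was diluted in sterile water to 0.125–512 µg/mL, with a final inoculum of 10^5 CFU/mL.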

[10] = system: Staphylococcus epidermidis; experiment: Antimicrobial activity against Staphylococcus epidermidis ATCC 35984 after 18 hrs by twofold serial microdilution method; type: functional; conditions: ATCC 35984, 18 h
[11] = system: Vesicular stomatitis virus; experiment: Antiviral activity against Vesicular stomatitis virus ATCC VR 1540 infected in African green monkey Vero 76 cells assessed as reduction of virus-plaque formation after 2 days by crystal violet staining; type: functional, organism-based; conditions: ATCC VR 1540, Vero, 48 h
Staphylococcus aureus [12] = experiment: Antimicrobial activity against Staphylococcus aureus ATCC 6538 after 18 hrs by twofold serial microdilution method; type: functional; conditions: ATCC 6538, 18 h
Staphylococcus aureus [13] = experiment: Antimicrobial activity against Staphylococcus aureus NCTC 4163 after 18 hrs by twofold serial microdilution method; type: functional; conditions: NCTC 4163, 18 h
[14] = system: Staphylococcus epidermidis; experiment: Antimicrobial activity against hospital methicillin-resistant Staphylococcus epidermidis 62/04 after 18 hrs by twofold serial microdilution method; type: functional; conditions: 62/04, 18 h; in short: as §1
[15] = system: Staphylococcus epidermidis; experiment: Ratio of ciprofloxacin MIC to compound MIC for hospital methicillin-resistant Staphylococcus epidermidis 23/04 after 18 hrs by twofold serial microdilution method; type: functional; in short: as §4
[16] = system: Staphylococcus epidermidis; experiment: Antimicrobial activity against hospital methicillin-resistant Staphylococcus epidermidis 76/04 after 18 hrs by twofold serial microdilution method; type: functional; conditions: 76/04, 18 h; in short: as §1
Staphylococcus aureus [17] = experiment: Antimicrobial activity against hospital methicillin-resistant Staphylococcus aureus 80/05 after 18 hrs by twofold serial microdilution method; type: functional; conditions: 80/05, 18 h; in short: as §1
[18] = system: Mycobacterium tuberculosis; experiment: Antimycobacterial activity against Mycobacterium tuberculosis H37Rv ATCC 25618; type: functional; in short: as §3
Bacillus subtilis = experiment: Antimicrobial activity against Bacillus subtilis ATCC 6633 at 400 ug after 18 hrs by disc-diffusion method; type: functional; conditions: ATCC 6633, 18 h, read-out: IZ; in short: as §2
[19] = Cytotoxicity against BHK cells assessed as cell viability after 48 to 96 hrs by MTT assay; type: cell-based, Mesocricetus auratus; conditions: hamster
[20] = Cytotoxicity against bovine MDBK cells assessed as cell viability after 48 to 96 hrs by MTT assay; type: cell-based, Bos taurus; conditions: cattle
[21] = system: Staphylococcus epidermidis; experiment: Ratio of ciprofloxacin MIC to compound MIC for hospital methicillin-resistant Staphylococcus epidermidis […]/[…] after 18 hrs by twofold serial microdilution method; type: functional, 16/04
Coxsackievirus B5 = experiment: Antiviral activity against Human coxsackievirus B5 ATCC VR-29 infected in African green monkey Vero 76 cells assessed as reduction of virus-plaque formation after 3 days by crystal violet staining; type: functional, organism-based; conditions: Enterovirus B, ATCC VR-29, Vero, 72 h
In short: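 Plaque reduction: Vero-76 at 2x10^5 cells/well grown to confluent monolayers, infected 2 h at 50–100 PFU/well; after removing unadsorbed virus, overlay of D-MEM, 1% inactivated FBS, 0.75% methylcellulose with or without serial compound dilutions; 3 days at 37°C, fixed and stained with crystal violet in 50% ethanol, plaques counted; EC50 by linear regression.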

[22] = system: Staphylococcus epidermidis; experiment: Antimicrobial activity against Staphylococcus epidermidis ATCC 35984 at 400 ug after 18 hrs by disc-diffusion method; type: functional; conditions: ATCC 35984, 18 h, read-out: IZ; in short: as §2
Staphylococcus aureus [23] = experiment: Antimicrobial activity against hospital methicillin-resistant Staphylococcus aureus 57/05 after 18 hrs by twofold serial microdilution method; type: functional; conditions: 57/05, 18 h; in short: as §1
[24] = system: Staphylococcus epidermidis; experiment: Ratio of ciprofloxacin MIC to compound MIC for hospital methicillin-resistant Staphylococcus epidermidis 31/04 after 18 hrs by twofold serial microdilution method; type: functional; in short: as §4
Staphylococcus aureus [25] = experiment: Ratio of ciprofloxacin MIC to compound MIC for hospital methicillin-resistant Staphylococcus aureus 80/05 after 18 hrs by twofold serial microdilution method; type: functional; in short: as §4
Staphylococcus aureus [26] = experiment: Antimicrobial activity against Staphylococcus aureus ATCC 6538 at 400 ug after 18 hrs by disc-diffusion method; type: functional; conditions: ATCC 6538, 18 h, read-out: IZ; in short: as §2
[27] = system: Staphylococcus epidermidis; experiment: Antimicrobial activity against hospital methicillin-resistant Staphylococcus epidermidis 16/04 after 18 hrs by twofold serial microdilution method; type: functional; conditions: 16/04, 18 h; in short: as §1
Staphylococcus aureus [28] = experiment: Antimicrobial activity against hospital methicillin-resistant Staphylococcus aureus 573/11 after 18 hrs by twofold serial microdilution method; type: functional; conditions: 573/11, 18 h; in short: as §1
Staphylococcus aureus [29] = experiment: Antimicrobial activity against hospital methicillin-resistant Staphylococcus aureus 53/05 after 18 hrs by twofold serial microdilution method; type: functional; conditions: 53/05, 18 h; in short: as §1

Fc1cccc(NC(=S)Nc2cccc(C(F)(F)F)c2)c1
MIC (Staphylococcus aureus [1]): 8 µg/mL (≈ 25.5 µM)
MIC [2]: 16 µg/mL (≈ 50.9 µM)
pEC50 [3]: < 4.70
CC50 [4]: 20 µM
MIC (Staphylococcus aureus [5]): 8 µg/mL (≈ 25.5 µM)
MIC [6]: 8 µg/mL (≈ 25.5 µM)
zone of inhibition at 400 µg/disc (Enterococcus faecalis): 14 mm
MIC (Staphylococcus aureus [7]): 4 µg/mL (≈ 12.7 µM)
pEC50 (Yellow fever virus): < 5.03
MIC [8]: > 100 µg/mL
Ratio (Staphylococcus aureus [9]): 128
MIC [10]: 8 µg/mL (≈ 25.5 µM)
pEC50 [11]: < 4.70
MIC (Staphylococcus aureus [12]): 4 µg/mL (≈ 12.7 µM)
MIC (Staphylococcus aureus [13]): 4 µg/mL (≈ 12.7 µM)
MIC [14]: 8 µg/mL (≈ 25.5 µM)
Ratio [15]: 128
MIC [16]: 16 µg/mL (≈ 50.9 µM)
MIC (Staphylococcus aureus [17]): 8 µg/mL (≈ 25.5 µM)
MIC [18]: 25 µg/mL (≈ 79.5 µM)
zone of inhibition at 400 µg/disc (Bacillus subtilis): 20 mm
CC50 [19]: 9.4 µM
CC50 [20]: 10 µM
Ratio [21]: 128
pEC50 (Coxsackievirus B5): < 4.70
zone of inhibition at 400 µg/disc [22]: 19 mm
MIC (Staphylococcus aureus [23]): 4 µg/mL (≈ 12.7 µM)
Ratio [24]: 128
Ratio (Staphylococcus aureus [25]): 128
zone of inhibition at 400 µg/disc (Staphylococcus aureus [26]): 20 mm
MIC [27]: 8 µg/mL (≈ 25.5 µM)
MIC (Staphylococcus aureus [28]): 8 µg/mL (≈ 25.5 µM)
MIC (Staphylococcus aureus [29]): 4 µg/mL (≈ 12.7 µM)
